Measured values taken from ChEMBL document CHEMBL4177760, “Ligand-Phospholipid Conjugation: A Versatile Strategy for Developing Long-Acting Ligands That Bind to Membrane Proteins by Restricting the Subcellular Localization of the Ligand” (J Med Chem, 2018).
The source made the active and inactive calls. The calls are words filed in the database; no cut-off is given here.

Key:
[1] = target: Muscarinic acetylcholine receptor; assay: Displacement of [3H]NMS from muscarinic receptor in Sprague-Dawley rat brain homogenates after 60 mins by liquid scintillation counting method
Summary of the method: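 Competition binding against [3H]N-methyl scopolamine in rat brain homogenates carrying muscarinic receptors; read-out as log IC50; data from at least four experiments.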

[2] = target: T1, Muscarinic acetylcholine receptor (Rattus norvegicus) (UniProt P08482+P08483+P08485+P08911+P10980); assay: Displacement of [3H]NMS from muscarinic receptor in Sprague-Dawley rat brain homogenates assessed as remaining protein bound radioligand levels at 300 pM to 1 uM preincubated for 60 mins followed by single washout treatment by liquid scintillation counting method relative to control
Summary of the method: (§1)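 Rat brain homogenates incubated with test ligand at 25 °C. [3H]N-methyl scopolamine binding to muscarinic receptors measured before and after wash-out with ice-cold buffer and expressed as binding remaining. Based on at least four experiments.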

[3] = target: T1, Muscarinic acetylcholine receptor (Rattus norvegicus); assay: Displacement of [3H]NMS from muscarinic receptor in Sprague-Dawley rat brain homogenates assessed as remaining protein bound radioligand levels at 300 pM to 1 uM after 60 mins by liquid scintillation counting method relative to control; summary of the method: as §1
[4] = target: T2, Muscarinic acetylcholine receptor M2 (Rattus norvegicus, UniProt P10980); assay: Displacement of [3H]NMS from muscarinic receptor M2 in Sprague-Dawley rat brain homogenates after 60 mins by liquid scintillation counting method
T2 sequence (P10980 whole entry): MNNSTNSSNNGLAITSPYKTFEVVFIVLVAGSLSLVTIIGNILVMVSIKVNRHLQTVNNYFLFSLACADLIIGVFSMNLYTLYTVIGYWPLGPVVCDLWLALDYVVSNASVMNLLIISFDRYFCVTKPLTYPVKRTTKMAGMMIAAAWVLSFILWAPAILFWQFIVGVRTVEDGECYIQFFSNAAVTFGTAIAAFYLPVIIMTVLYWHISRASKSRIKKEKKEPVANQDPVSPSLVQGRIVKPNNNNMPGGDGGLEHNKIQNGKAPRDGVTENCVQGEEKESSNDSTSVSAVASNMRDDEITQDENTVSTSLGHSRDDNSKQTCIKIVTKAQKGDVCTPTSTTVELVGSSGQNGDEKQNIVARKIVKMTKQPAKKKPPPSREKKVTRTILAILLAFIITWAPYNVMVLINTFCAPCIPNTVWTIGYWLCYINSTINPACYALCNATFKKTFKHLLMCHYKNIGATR

[5] = target: Muscarinic acetylcholine receptor M3 (Rattus norvegicus, UniProt P08483); assay: Displacement of [3H]NMS from muscarinic receptor M3 in Sprague-Dawley rat brain homogenates after 60 mins by liquid scintillation counting method
[6] = target: T3, Muscarinic acetylcholine receptor M5 (Rattus norvegicus, UniProt P08911); assay: Displacement of [3H]NMS from muscarinic receptor M5 in Sprague-Dawley rat brain homogenates after 60 mins by liquid scintillation counting method
T3 sequence (P08911 whole entry): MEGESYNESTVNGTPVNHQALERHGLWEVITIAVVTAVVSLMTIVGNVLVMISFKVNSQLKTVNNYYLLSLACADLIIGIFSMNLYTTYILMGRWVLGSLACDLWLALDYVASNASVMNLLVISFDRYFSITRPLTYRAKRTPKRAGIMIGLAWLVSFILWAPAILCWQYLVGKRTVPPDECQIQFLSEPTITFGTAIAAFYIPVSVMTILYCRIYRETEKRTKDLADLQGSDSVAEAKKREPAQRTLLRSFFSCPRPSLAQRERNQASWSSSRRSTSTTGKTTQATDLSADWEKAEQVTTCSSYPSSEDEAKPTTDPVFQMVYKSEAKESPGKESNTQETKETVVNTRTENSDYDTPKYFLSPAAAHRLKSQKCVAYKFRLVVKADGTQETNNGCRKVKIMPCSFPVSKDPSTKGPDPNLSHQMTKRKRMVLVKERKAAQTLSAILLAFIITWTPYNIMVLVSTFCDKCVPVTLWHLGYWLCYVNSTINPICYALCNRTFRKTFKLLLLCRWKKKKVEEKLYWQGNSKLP

[7] = target: T4, Muscarinic acetylcholine receptor M1 (Rattus norvegicus, UniProt P08482); assay: Displacement of [3H]NMS from muscarinic receptor M1 in Sprague-Dawley rat brain homogenates after 60 mins by liquid scintillation counting method
T4 sequence (P08482 whole entry): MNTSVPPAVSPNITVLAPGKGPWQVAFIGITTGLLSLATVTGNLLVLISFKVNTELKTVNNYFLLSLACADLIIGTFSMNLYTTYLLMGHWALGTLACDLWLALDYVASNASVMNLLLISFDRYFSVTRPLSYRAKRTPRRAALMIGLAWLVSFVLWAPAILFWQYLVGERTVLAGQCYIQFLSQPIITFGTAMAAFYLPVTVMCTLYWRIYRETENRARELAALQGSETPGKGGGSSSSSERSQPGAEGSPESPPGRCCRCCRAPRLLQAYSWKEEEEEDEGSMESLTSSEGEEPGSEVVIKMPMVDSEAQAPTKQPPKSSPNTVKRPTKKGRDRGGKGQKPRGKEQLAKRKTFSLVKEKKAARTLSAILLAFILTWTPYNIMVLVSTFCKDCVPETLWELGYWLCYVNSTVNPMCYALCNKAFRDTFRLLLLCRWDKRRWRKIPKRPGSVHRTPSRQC

[8] = target: T5, Muscarinic acetylcholine receptor M4 (Rattus norvegicus, UniProt P08485); assay: Displacement of [3H]NMS from muscarinic receptor M4 in Sprague-Dawley rat brain homogenates after 60 mins by liquid scintillation counting method
T5 sequence (P08485 whole entry): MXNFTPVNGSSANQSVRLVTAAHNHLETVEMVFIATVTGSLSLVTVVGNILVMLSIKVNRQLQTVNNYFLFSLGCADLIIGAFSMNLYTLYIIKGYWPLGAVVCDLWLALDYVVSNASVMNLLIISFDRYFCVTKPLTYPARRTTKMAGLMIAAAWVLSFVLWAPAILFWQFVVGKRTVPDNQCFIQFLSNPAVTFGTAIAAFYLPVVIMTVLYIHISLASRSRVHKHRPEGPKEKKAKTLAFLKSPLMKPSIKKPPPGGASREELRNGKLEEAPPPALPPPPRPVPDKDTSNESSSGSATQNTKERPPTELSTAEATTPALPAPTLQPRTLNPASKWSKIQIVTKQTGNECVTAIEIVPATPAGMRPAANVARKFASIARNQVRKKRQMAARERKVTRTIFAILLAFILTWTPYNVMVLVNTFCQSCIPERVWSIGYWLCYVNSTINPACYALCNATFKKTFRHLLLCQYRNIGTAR

[9] = tested on: Rattus norvegicus; assay: In vivo displacement of [3H]NMS from muscarinic receptor in rat bladder assessed as increase in [3H]NMS Kdapp at 10 uM administered via intravesical instillation measured after 30 mins; type: functional, organism-based
Summary of the method: (§2)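 Rats received the compound by intravesical instillation. Bladders were dissected 30 min or 24 h afterwards and [3H]N-methyl scopolamine binding to bladder muscarinic receptors was measured directly. The apparent Kd (Kdapp) of the radioligand was calculated and compared against control animals.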

[10] = target: T1, Muscarinic acetylcholine receptor (Rattus norvegicus); assay: Displacement of [3H]NMS from muscarinic receptor in Sprague-Dawley rat brain homogenates assessed as remaining protein bound radioligand levels at 300 pM to 1 uM preincubated for 60 mins followed by double washout treatment by liquid scintillation counting method relative to control; summary of the method: as §1
[11] = tested on: Rattus norvegicus; assay: In vivo displacement of [3H]NMS from muscarinic receptor in rat bladder assessed as increase in [3H]NMS Kdapp at 10 uM administered via intravesical instillation measured after 24 hrs; type: functional, organism-based; summary of the method: as §2

Muscarinic acetylcholine receptor M3, sequence (P08483 whole entry): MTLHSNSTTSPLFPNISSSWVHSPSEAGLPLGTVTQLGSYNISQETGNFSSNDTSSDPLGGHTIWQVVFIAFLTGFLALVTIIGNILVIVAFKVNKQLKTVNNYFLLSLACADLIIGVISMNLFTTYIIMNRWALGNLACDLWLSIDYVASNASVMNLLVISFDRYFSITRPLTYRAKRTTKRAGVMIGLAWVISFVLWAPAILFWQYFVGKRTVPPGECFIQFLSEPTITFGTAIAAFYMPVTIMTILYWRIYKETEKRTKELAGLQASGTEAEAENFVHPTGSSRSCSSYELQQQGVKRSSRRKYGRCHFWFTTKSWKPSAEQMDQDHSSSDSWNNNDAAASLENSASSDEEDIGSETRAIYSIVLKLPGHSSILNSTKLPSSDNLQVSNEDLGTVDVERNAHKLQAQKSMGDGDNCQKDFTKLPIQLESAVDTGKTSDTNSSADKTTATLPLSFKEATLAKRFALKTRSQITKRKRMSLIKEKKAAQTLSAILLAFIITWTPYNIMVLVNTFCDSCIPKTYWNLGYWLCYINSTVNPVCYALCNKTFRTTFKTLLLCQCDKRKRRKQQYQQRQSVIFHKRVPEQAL

SMILES | pIC50 [1] | Activity [2] | Activity [3] | Ki [4] | Ki [5] | Activity [10] | Ki [6] | Ki [7] | Ki [8] | inhibition [9] | inhibition [11]
CCCCCCCCCCCCCCCCCC(=O)OC[C@H](COP(=O)(O)OCCOCCOCCOCCOCCOCCOCCOCCOCCOCCOCCOCCNC(=O)CCCCCC(=O)NCCc1ccc(O)c([C@H](CCN(C(C)C)C(C)C)c2ccccc2)c1)OC(=O)CCCCCCCCCCCCCCCCC | 8.49 | 1.9% | 11.2% |  |  |  |  |  |  |  | 
CC(C)N(CC[C@H](c1ccccc1)c1cc(CCNC(=O)CCCCCNC(=O)COc2ccc(/C=C/C3=[N+]4C(=Cc5ccc(-c6cccs6)n5[B-]4(F)F)C=C3)cc2)ccc1O)C(C)C |  |  |  | 9 nM | 10.3 nM |  | 17.5 nM | 4.6 nM | 6.3 nM |  | 
CCCCCCCCCCCCCCCCCC(=O)OC[C@H](COP(=O)(O)OCCOCCOCCOCCNC(=O)CCCCCC(=O)NCCc1ccc(O)c([C@H](CCN(C(C)C)C(C)C)c2ccccc2)c1)OC(=O)CCCCCCCCCCCCCCCCC | 7.74 | 15.5% | 32.3% |  |  |  |  |  |  |  | 
CCCCCCCCCCCCCCCCCC(=O)OC[C@H](COP(=O)(O)OCCOCCNC(=O)CCCCCC(=O)NCCc1ccc(O)c([C@H](CCN(C(C)C)C(C)C)c2ccccc2)c1)OC(=O)CCCCCCCCCCCCCCCCC | 6.91 | 59.2% | 66.4% |  |  |  |  |  |  |  | 
Cc1ccc(O)c([C@H](CCN(C(C)C)C(C)C)c2ccccc2)c1 [TOLTERODINE] |  | 36.2% | 9% |  |  | 93.2% | 2.2 nM | 1.4 nM | 3.1 nM | Active | inactive
CC(C)N(CC[C@H](c1ccccc1)c1cc(CCNC(=O)CCCCCC(=O)NCCOCCOCCOCCOCCOCCOCCOCCOCCOCCO)ccc1O)C(C)C.Cl | 7.88 | 34.9% | 7.1% |  |  | 63.5% |  |  |  |  | 

More lines, main results first:

pIC50 [1] | Activity [2] | Activity [3] | Ki [4] | Ki [5] | Activity [10] | SMILES | Ki [6] | Ki [7] | Ki [8] | inhibition [9] | inhibition [11]
8.53 | 1.7% | 6% |  |  | 2.1% | CCCCCCCCCCCCCCCCCC(=O)OC[C@H](COP(=O)(O)OCCOCCOCCOCCOCCOCCOCCOCCOCCOCCNC(=O)CCCCCC(=O)NCCc1ccc(O)c([C@H](CCN(C(C)C)C(C)C)c2ccccc2)c1)OC(=O)CCCCCCCCCCCCCCCCC |  |  |  | Active | Active
8.15 | 2.1% | 4.7% |  |  |  | CCCCCCCCCCCCCCCCCC(=O)OC[C@H](COP(=O)(O)OCCOCCOCCOCCOCCOCCOCCOCCNC(=O)CCCCCC(=O)NCCc1ccc(O)c([C@H](CCN(C(C)C)C(C)C)c2ccccc2)c1)OC(=O)CCCCCCCCCCCCCCCCC |  |  |  |  | 
7.86 | 5.1% | 14.5% |  |  |  | CCCCCCCCCCCCCCCCCC(=O)OC[C@H](COP(=O)(O)OCCOCCOCCOCCOCCOCCNC(=O)CCCCCC(=O)NCCc1ccc(O)c([C@H](CCN(C(C)C)C(C)C)c2ccccc2)c1)OC(=O)CCCCCCCCCCCCCCCCC |  |  |  |  | 
